Wee1 stabilizer: blocks degradation of human Wee1 kinase; P30291; HeLa Luc-Wee1K328M stability, luciferase luminescence; 100% = proteasome inhibitor MG132 effect; reporter increase, % at 5 µM; 1.2% of 220,000 active;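 active = activation above the mean of all tested compounds plus 3 SD, set per screening run, cut at about 8.8% in these data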;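 note: cells exposed to compound for 20 h before luminescence read; 0% = DMSO alone and 100% = MG132 at 30 µM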
NPY-Y2 antag: blocks the human neuropeptide Y Y2 receptor | P49146 | NPY-Y2 expressing cells, antagonist mode | inhibition, % at 2.7 µM | 0.99% of 140,000 active | AID 793; in the data active = inhibition above about 17%;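 note: 0% = vehicle with agonist challenge and 100% = reference antagonist with challenge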
Target sequence (P49146 whole entry, looked up): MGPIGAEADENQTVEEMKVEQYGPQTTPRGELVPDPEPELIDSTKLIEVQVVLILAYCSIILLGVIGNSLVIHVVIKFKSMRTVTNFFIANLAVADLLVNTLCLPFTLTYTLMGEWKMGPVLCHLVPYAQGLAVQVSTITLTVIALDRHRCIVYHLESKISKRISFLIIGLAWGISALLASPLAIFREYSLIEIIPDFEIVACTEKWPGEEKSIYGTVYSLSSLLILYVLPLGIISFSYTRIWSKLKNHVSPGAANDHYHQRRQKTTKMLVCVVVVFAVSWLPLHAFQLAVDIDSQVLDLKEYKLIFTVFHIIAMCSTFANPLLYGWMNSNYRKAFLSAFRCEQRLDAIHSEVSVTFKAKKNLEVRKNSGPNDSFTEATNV
NPY-Y2 PAM-ag: human NPY-Y2 potentiation or agonism, primary screen | activation, % at 3.6 µM | cells expressing NPY-Y2, potentiator/agonist read-out | AID 1359 | 0.45% of 220,000 active; in the data active = activation above about 27%;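 note: cells stimulated with NPY near EC25 plus isoproterenol at EC100; 0% = vehicle plus submaximal agonist and 100% = vehicle plus saturating agonist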
NPY-Y1 antag: NPY-Y1 (human) receptor antagonism; P25929; HEK293-CNG Y1 cells, membrane potential fluorescence; NPY at EC95, then isoproterenol; inhibition, % at 3.6 µM; 1% of 200,000 active;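 active = inhibition above the campaign mean inhibition of all tested compounds plus 3 SD, cut at about 20% in these data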;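 note: 0% = DMSO wells given NPY plus isoproterenol and 100% = isoproterenol alone without NPY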
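Material: HEK293 Y1/CNG channel cell line; also added: NPY (25 nM), isoproterenol (1 µM), Ro 20-1724 (25 µM); doses: one concentration, 3.6 µM, in 0.4% DMSO; schedule: compound incubation 1 h at room temperature, readout 45 min post-stimulation; technique: membrane potential fluorescence; measure: fluorescence ratio normalized to % inhibition between controls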
NPY-Y1 PAM-ag: human NPY-Y1 potentiation or agonism, primary screen; activation, % at 3.6 µM; P25929; 0.37% of 220,000 active; NPY-Y1 expressing cells, potentiator/agonist activation; in the data active = activation above about 33%, passing the limit was not always enough;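 note: cells stimulated with NPY at EC10 then isoproterenol at EC100; 0% = low agonist plus stimulus and 100% = saturating agonist plus stimulus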
Hsp70 activator: Hsp70 transcriptional activation, primary screen; HeLa Hsp70 promoter luciferase reporter, luminescence; scaled: vehicle 0, proteasome-inhibitor control 100%; activation, % at 10 µM; 0.04% of 200,000 active; AID 1203;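 active = activation above the mean across all tested compounds plus 3 SD, cutoff set per campaign, cut at about 5.5% in these data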;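 note: 100% = MG132 at 30 µM as the positive control and 0% = DMSO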
NPY-Y1 antag ct: antagonizes human NPY-Y1, counter-screen to NPY-Y2 antagonists. shares compounds with NPY-Y2 antag. cell-based NPY-Y1 antagonism counterscreen. inhibition, % at 3.6 µM. 19% of 710 active; in the data active = inhibition above about 20%;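 note: cells challenged with NPY then isoproterenol with cAMP sensed through a CNG channel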
NPY2 antag conf: human NPY-Y2 antagonism, confirmation; 32% of 710 active; HEK293 NPY-Y2 CNG channel, membrane potential fluorescence; shares compounds with NPY-Y2 antag; inhibition, % at 2.8 µM;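 active = mean inhibition of triplicate wells above the hit cutoff set in the primary screen, cut at about 17% in these data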;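 note: 0% = DMSO with NPY challenge and 100% = BIIE0246 high control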
* marks the source's active call; other numbers are inactive results. A selection: hits, their analogues and other compounds. The true share with any hit is near 3%.

`Cc1cccc(NC(=S)N(CCN(C)C)Cc2cc3cc(C)cc(C)c3[nH]c2=O)c1` gave Wee1 stabilizer 0, NPY-Y2 antag 19*, NPY-Y2 PAM-ag 5, NPY-Y1 antag 17, NPY-Y1 PAM-ag -8, Hsp70 activator 0, NPY-Y1 antag ct 14 and NPY2 antag conf 27*.
For Cc1ccc(N(C)S(=O)(=O)c2cccc(C(=O)Nc3nc4ccccc4[nH]3)c2)cc1 the results were Wee1 stabilizer 2, NPY-Y2 antag 23*, NPY-Y2 PAM-ag -17, NPY-Y1 antag 10, NPY-Y1 PAM-ag -2, Hsp70 activator 0, NPY-Y1 antag ct 42* and NPY2 antag conf 20*.
Screening O=C(CCc1nc(-c2ccccc2)c(-c2ccccc2)o1)OCc1ccc(Br)cc1 returned Wee1 stabilizer -2, NPY-Y2 antag 18*, NPY-Y2 PAM-ag -16, NPY-Y1 antag 5, NPY-Y1 PAM-ag -8, Hsp70 activator 0, NPY-Y1 antag ct 12 and NPY2 antag conf 20*.
For COc1ccc(-c2nc(C#N)c(NC(C)c3ccccc3)o2)cc1OC (stereo not given) the results were Wee1 stabilizer 0, NPY-Y2 antag 21*, NPY-Y2 PAM-ag -17, NPY-Y1 antag 14, NPY-Y1 PAM-ag 4, Hsp70 activator 0, NPY-Y1 antag ct 17 and NPY2 antag conf 34*.
COc1ccc2c(CC(=O)OCC(=O)c3ccc(F)cc3)coc2c1 was read as Wee1 stabilizer -4, NPY-Y2 antag 5, NPY-Y2 PAM-ag 1, NPY-Y1 antag 4, NPY-Y1 PAM-ag -25 and Hsp70 activator 0.
CC(=O)C1C(=O)c2c(cccc2[N+](=O)[O-])C1=Nc1ccc(S(N)(=O)=O)cc1 (stereo not given) was read as Wee1 stabilizer 0, NPY-Y2 PAM-ag 8, NPY-Y1 antag 2, NPY-Y1 PAM-ag 16 and Hsp70 activator 0.
Screening Oc1ccc2ccccc2c1C=Nc1cc(C(F)(F)F)ccc1N1CCCC1 returned Wee1 stabilizer 2, NPY-Y2 antag 1, NPY-Y2 PAM-ag 9, NPY-Y1 antag -2, NPY-Y1 PAM-ag -12 and Hsp70 activator 0.
Screening COc1ccc(OC)c2c(C)cc(C)nc12 returned Wee1 stabilizer 3, NPY-Y2 antag 3, NPY-Y2 PAM-ag 7, NPY-Y1 antag -7, NPY-Y1 PAM-ag -14 and Hsp70 activator 0.
For Brc1ccc2c(c1)OCCOCCOc1cc(Br)ccc1OCCOCCOCCO2 the results were Wee1 stabilizer -1, NPY-Y2 antag 24*, NPY-Y2 PAM-ag -4, NPY-Y1 antag 19, NPY-Y1 PAM-ag -16, Hsp70 activator 0, NPY-Y1 antag ct 19 and NPY2 antag conf 15.
CC(Cc1ccsc1)NC(=O)CCc1nnc(COc2ccccc2)o1 (stereo not given) was read as Wee1 stabilizer 5, NPY-Y2 PAM-ag 2, NPY-Y1 antag 0, NPY-Y1 PAM-ag -7 and Hsp70 activator 0.
`CCN(CC)C(C(=O)Nc1ccc(C(C)C)cc1)c1ccc2c(c1)OCO2` (stereo not given) gave Wee1 stabilizer -2, NPY-Y2 antag 18*, NPY-Y2 PAM-ag -14, NPY-Y1 antag 16, NPY-Y1 PAM-ag -6, Hsp70 activator 0, NPY-Y1 antag ct 7 and NPY2 antag conf 14.
`C/C(=N\Nc1ccc([N+](=O)[O-])cc1)c1cc2ccccc2o1` gave Wee1 stabilizer 1, NPY-Y2 PAM-ag 9, NPY-Y1 antag 1, NPY-Y1 PAM-ag 22 and Hsp70 activator 0.
Screening Cc1nnc(SCc2nnc(-c3cccs3)o2)s1 returned Wee1 stabilizer -1, NPY-Y2 PAM-ag 3, NPY-Y1 antag 8, NPY-Y1 PAM-ag -18 and Hsp70 activator 0.
For COc1cccc(-c2nnc3sc(-c4ccc(C)cc4)nn23)c1 the results were Wee1 stabilizer -1, NPY-Y2 antag 26*, NPY-Y2 PAM-ag 0, NPY-Y1 antag 1, NPY-Y1 PAM-ag 9, Hsp70 activator 0, NPY-Y1 antag ct 15 and NPY2 antag conf 8.
For CNC(=O)CN(C1CCCCC1)S(=O)(=O)c1ccc(OC)c(Cl)c1 the results were Wee1 stabilizer -2, NPY-Y2 antag -2, NPY-Y2 PAM-ag 4, NPY-Y1 antag -9, NPY-Y1 PAM-ag 12 and Hsp70 activator 0.
For Cc1n[nH]c(=S)n1/N=C/c1ccccc1OCc1ccc(Cl)cc1Cl the results were Wee1 stabilizer -2, NPY-Y2 antag 17*, NPY-Y2 PAM-ag -11, NPY-Y1 antag -1, NPY-Y1 PAM-ag -16, Hsp70 activator 0, NPY-Y1 antag ct 27* and NPY2 antag conf 54*.
Screening CCOC(=O)c1ccc(NC(=O)CC2S/C(=N/N=C3/NC(=O)CS3)NC2=O)cc1 (stereo not given) returned Wee1 stabilizer 0, NPY-Y2 PAM-ag -17, NPY-Y1 antag 4, NPY-Y1 PAM-ag -18 and Hsp70 activator 0.
CC(C)C(OC(=O)CN1C(=O)COc2ccccc21)C(=O)NC1CCCC1 (stereo not given) was read as Wee1 stabilizer -2, NPY-Y2 antag 18*, NPY-Y2 PAM-ag -1, NPY-Y1 antag 17, NPY-Y1 PAM-ag -5, Hsp70 activator 0, NPY-Y1 antag ct 10 and NPY2 antag conf 7.
For CCOc1ccccc1NC(=O)c1cc(SC)ccc1Cl the results were Wee1 stabilizer 0, NPY-Y2 PAM-ag -7, NPY-Y1 antag 4, NPY-Y1 PAM-ag -8 and Hsp70 activator 0.
Screening Clc1ccccc1CSc1nnc(/C=C/c2ccccc2)o1 returned Wee1 stabilizer 0, NPY-Y2 antag 20*, NPY-Y2 PAM-ag -10, NPY-Y1 antag 11, NPY-Y1 PAM-ag -19, Hsp70 activator 0, NPY-Y1 antag ct 20 and NPY2 antag conf 21*.
O=C(CNc1cc(S(=O)(=O)N2CCCC2)ccc1OCC(F)(F)F)Nc1cccc(C(F)(F)F)c1 was read as Wee1 stabilizer 0, NPY-Y2 antag 1, NPY-Y2 PAM-ag 12, NPY-Y1 antag -4, NPY-Y1 PAM-ag 12 and Hsp70 activator 0.
`CNC(=S)N/N=C/c1ccccc1Cl` gave Wee1 stabilizer 5, NPY-Y2 antag 19*, NPY-Y2 PAM-ag -2, NPY-Y1 antag 4, NPY-Y1 PAM-ag -16, Hsp70 activator 0, NPY-Y1 antag ct 2 and NPY2 antag conf 1.
`COc1ccc(-c2nc(C#N)c(NCCCN(C)C)o2)cc1OC` gave Wee1 stabilizer -1, NPY-Y2 antag -2, NPY-Y2 PAM-ag 4, NPY-Y1 antag 1, NPY-Y1 PAM-ag -9 and Hsp70 activator 0.

Screening results deposited in PubChem by The Scripps Research Institute Molecular Screening Center.
